Key:
[1] = Half life in NMRI nu/nu mouse plasma at 3 mM by RP-HPLC analysis; type: ADME, cell-free
[2] = molecular target: T1, ATP-dependent translocase ABCB1 (Homo sapiens, UniProt P08183); test: Inhibition of ABCB1 in human KBV1 cells up to 100 uM after 10 mins by Calcein-AM microplate assay; type: cell-based; settings: kbv1, 10 min
Method in brief: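 Microplate calcein-AM efflux assay in ABCB1-overexpressing Kb-V1 cells. Values are means ± SEM from two to three independent experiments, each run in triplicate.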

ABCG2 [3] = molecular target: T2, ABCG2 (Homo sapiens, UniProt Q9UNQ0); test: Inhibition of ABCG2 in human MCF7/Topo cells at 70 to 100 uM after 2 hrs by Hoechst 33342 microplate assay relative to 10 uM fumitremorgin; type: cell-based; settings: probe Hoechst 33342, read-out: Imax
T2 sequence (Q9UNQ0 whole entry): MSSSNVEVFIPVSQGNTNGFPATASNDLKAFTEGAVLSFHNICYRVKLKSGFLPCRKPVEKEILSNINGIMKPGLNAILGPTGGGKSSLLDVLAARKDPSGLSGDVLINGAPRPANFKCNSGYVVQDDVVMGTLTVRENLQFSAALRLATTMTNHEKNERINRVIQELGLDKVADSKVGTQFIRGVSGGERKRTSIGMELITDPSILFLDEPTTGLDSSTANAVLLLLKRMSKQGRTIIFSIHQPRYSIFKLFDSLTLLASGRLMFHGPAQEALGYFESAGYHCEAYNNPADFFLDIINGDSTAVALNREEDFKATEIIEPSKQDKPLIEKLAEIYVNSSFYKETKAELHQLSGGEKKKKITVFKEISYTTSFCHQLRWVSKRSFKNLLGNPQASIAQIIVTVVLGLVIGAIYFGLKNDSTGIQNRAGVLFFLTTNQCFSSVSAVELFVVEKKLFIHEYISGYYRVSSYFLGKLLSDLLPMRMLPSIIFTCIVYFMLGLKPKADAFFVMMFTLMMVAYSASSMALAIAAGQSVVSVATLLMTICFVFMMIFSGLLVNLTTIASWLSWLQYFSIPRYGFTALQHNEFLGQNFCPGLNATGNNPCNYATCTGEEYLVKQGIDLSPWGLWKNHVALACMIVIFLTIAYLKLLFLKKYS

[4] = molecular target: T3, Broad substrate specificity ATP-binding cassette transporter ABCG2 (Homo sapiens, UniProt Q9UNQ0); test: Inhibition of ABCG2 in human MCF7/Topo cells after 2 hrs by Hoechst 33342 microplate assay; type: cell-based; settings: for inhibition (INH): human, mcf7/topo, 2 h
T3 sequence (Q9UNQ0 whole entry): T2 sequence (Q9UNQ0 whole entry)

ABCB1 = ABCB1 (Homo sapiens, UniProt P08183); test: Inhibition of ABCB1 in human KBV1 cells after 10 mins by Calcein-AM microplate assay relative to 1 uM tariquidar; type: cell-based; settings: probe calcein-AM
Method in brief: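 Microplate calcein-AM assay in ABCB1-overexpressing Kb-V1 cells. Maximal inhibition is expressed as a percentage of the maximal response to tariquidar at 1 μM. Means ± SEM come from two to three independent experiments, each run in triplicate.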

[5] = molecular target: T1, ATP-dependent translocase ABCB1; test: Inhibition of ABCB1 in human KBV1 cells after 10 mins by Calcein-AM microplate assay; type: cell-based
Plasma = test: Stability in NMRI nu/nu mouse plasma at 3 mM measured within 30 mins by RP-HPLC analysis; type: ADME, cell-free; settings: 0.5 h, 3000 µM
ABCG2 [6] = molecular target: T2, ABCG2; test: Ratio of compound IC50 to elacridar IC50 for ABCG2 in human MCF7/Topo cells after 2 hrs by Hoechst 33342 microplate assay; type: cell-based; settings: probe Hoechst 33342, read-out: Ratio IC50

ABCB1, sequence (P08183 whole entry): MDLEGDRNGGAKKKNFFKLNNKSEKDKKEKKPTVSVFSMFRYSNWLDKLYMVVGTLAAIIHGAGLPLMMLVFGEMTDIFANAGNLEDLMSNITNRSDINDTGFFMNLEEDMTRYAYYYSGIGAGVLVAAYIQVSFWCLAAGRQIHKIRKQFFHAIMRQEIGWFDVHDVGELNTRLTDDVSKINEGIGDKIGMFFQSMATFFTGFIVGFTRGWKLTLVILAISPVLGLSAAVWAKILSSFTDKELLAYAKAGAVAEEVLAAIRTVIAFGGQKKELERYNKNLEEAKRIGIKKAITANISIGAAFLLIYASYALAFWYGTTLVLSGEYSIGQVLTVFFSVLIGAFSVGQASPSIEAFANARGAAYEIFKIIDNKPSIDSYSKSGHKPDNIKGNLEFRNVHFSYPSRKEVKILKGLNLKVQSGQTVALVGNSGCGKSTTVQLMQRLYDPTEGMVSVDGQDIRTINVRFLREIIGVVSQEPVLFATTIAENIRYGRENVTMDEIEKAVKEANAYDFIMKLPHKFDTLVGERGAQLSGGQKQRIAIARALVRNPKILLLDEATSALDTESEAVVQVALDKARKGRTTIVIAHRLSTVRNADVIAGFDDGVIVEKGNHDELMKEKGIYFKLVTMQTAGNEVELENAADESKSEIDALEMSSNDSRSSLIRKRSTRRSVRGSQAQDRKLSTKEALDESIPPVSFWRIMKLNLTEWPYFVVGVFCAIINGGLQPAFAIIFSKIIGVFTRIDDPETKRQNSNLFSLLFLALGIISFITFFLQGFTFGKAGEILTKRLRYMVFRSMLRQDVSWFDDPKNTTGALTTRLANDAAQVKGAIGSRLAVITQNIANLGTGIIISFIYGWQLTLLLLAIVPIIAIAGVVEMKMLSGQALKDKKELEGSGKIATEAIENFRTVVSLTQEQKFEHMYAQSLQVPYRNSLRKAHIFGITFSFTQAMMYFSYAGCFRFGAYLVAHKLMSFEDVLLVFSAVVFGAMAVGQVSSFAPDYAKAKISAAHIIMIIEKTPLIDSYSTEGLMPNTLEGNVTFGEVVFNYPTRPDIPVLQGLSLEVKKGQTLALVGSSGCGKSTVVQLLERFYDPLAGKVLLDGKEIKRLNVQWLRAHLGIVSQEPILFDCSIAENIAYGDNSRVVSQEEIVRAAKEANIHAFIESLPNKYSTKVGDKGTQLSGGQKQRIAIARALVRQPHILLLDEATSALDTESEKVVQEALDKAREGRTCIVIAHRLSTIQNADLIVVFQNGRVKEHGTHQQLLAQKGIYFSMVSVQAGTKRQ
T1 sequence (P08183 whole entry): as above

SMILES | half-life at 3000 µM [1] | inhibition (INH) [2] | Emax at 2 h (ABCG2 [3]) | IC50 [4] | inhibition at 10 min (ABCB1) | inhibition (INH) [4] | IC50 [5] | Stability (Plasma) | selectivity ratio at 2 h (ABCG2 [6])
COCCOCCOCCOc1cc2c(cc1OCCOCCOCCOC)CN(Cc1ccc(-c3ccc(C(=O)OC)c(NC(=O)c4ccc5ccccc5n4)c3)cc1)CC2 | 24 h | Not Active | 103% | 839 nM |  |  |  |  | 
COc1ccc2c3c([nH]c2c1)[C@H](C=C(C)C)N1C(=O)[C@@H]2CCCN2C(=O)[C@@H]1C3 [FUMITREMORGIN] |  |  | 100% | 731 nM |  |  |  |  | 
COCCOCCOCCOc1cc2c(cc1OC)CCN(Cc1ccc(-c3ccc(C(=O)OC)c(NC(=O)c4ccc5ccccc5n4)c3)cc1)C2 | 24 h |  | 109% | 591 nM | 20% | Dose-dependent effect | 1230 nM |  | 
COCCOCCOCCOc1cc2c(cc1OC)CN(Cc1ccc(-c3ccc(C(=O)OC)c(NC(=O)c4ccc5ccccc5n4)c3)cc1)CC2 | 24 h | Not Active | 114% | 1030 nM |  |  |  |  | 
COCCOCCOCCOc1cc2c(cc1OC)CCN(CCc1ccc(-c3ccc(C(=O)OC)c(NC(=O)c4ccc5ccccc5n4)c3)cc1)C2 | 24 h |  | 98% | 760 nM | 50% |  | 5420 nM |  | 
COCCOCCOCCOc1cc2c(cc1OC)CCN(CCc1ccc(NC(=O)c3ccc(C(=O)OC)c(NC(=O)c4ccc5ccccc5n4)c3)cc1)C2 | 0.167 h |  |  |  |  |  |  | Unstable | 
COC(=O)c1ccc(-c2ccc(CCN3CCc4ccccc4C3)cc2)cc1NC(=O)c1ccc2ccccc2n1 | 24 h | Not Active | 90% | 1100 nM |  |  |  |  | 
COC(=O)c1ccc(-c2ccc(CN3CCc4ccccc4C3)cc2)cc1NC(=O)c1ccc2ncccc2c1 | 24 h |  | 94% | 641 nM |  |  | 4490 nM |  | 
COC(=O)c1ccc(-c2ccc(CN3CCc4cc(OC)c(OC)cc4C3)cc2)cc1NC(=O)c1ccc2ccccc2n1 | 24 h | Not Active | 87% | 943 nM |  |  |  |  | 
COC(=O)c1ccc(C(=O)Nc2ccc(CCN3CCc4cc(OC)c(OC)cc4C3)cc2)cc1NC(=O)c1ccc2ccccc2n1 | 0.167 h |  | 63% | 65 nM |  | Dose-dependent effect |  | Unstable | 
COC(=O)c1ccc(-c2ccc(CN3CCc4ccccc4C3)cc2)cc1NC(=O)c1ccc2ccccc2n1 | 24 h | Not Active | 85% | 1460 nM |  |  |  |  | 
COc1cc2c(cc1OC)CN(CCc1ccc(NC(=O)c3cccc4c(=O)c5cccc(OC)c5[nH]c34)cc1)CC2 |  |  | 63% |  |  |  |  |  | 
COCCOCCOCCOc1cc2c(cc1OC)CN(Cc1ccc(-c3ccc(C(=O)OC)c(NC(=O)c4ccc5ncccc5c4)c3)cc1)CC2 | 24 h |  | 67% | 237 nM |  |  | 18000 nM |  | 
COc1ccc2c3c([nH]c2c1)[C@H](CC(C)C)N1C(=O)[C@H](CCC(=O)OC(C)(C)C)NC(=O)[C@@H]1C3 |  | Not Active |  |  |  |  |  |  | 
COC(=O)c1ccc(-c2ccc(CCN3CCc4cc(OC)c(OC)cc4C3)cc2)cc1NC(=O)c1ccc2ccccc2n1 | 24 h | Not Active | 126% | 3210 nM |  |  |  |  | 
COc1cc2c(cc1OC)CN(CCc1ccc(NC(=O)c3cc(OC)c(OC)cc3NC(=O)c3cnc4ccccc4c3)cc1)CC2 |  |  | 69% |  |  | Dose-dependent effect |  |  | 4
COCCOCCOCCOc1cc2c(cc1OCCOCCOCCOC)CN(CCc1ccc(-c3ccc(C(=O)OC)c(NC(=O)c4ccc5ccccc5n4)c3)cc1)CC2 | 24 h |  | 112% | 544 nM | 50% | Dose-dependent effect | 5990 nM |  | 
COC(=O)c1ccc(-c2ccc(CN3CCc4cc(OC)c(OC)cc4C3)cc2)cc1NC(=O)c1ccc2ncccc2c1 | 24 h |  | 92% | 1540 nM |  |  | 10900 nM |  | 
